For one experiment, the system named is HeLa. The experiment can be described thus: Cytotoxicity against human HeLa cells. Type of experiment: functional, cell-based.
The next experiment deals with BGC-823. The experiment can be described thus: Cytotoxicity against human BGC823 cells. The experiment is classed as functional, cell-based.
The target in experiment [1] is 11-beta-hydroxysteroid dehydrogenase 1 (Mus musculus, UniProt P50172). Kind of experiment: Inhibition of mouse 11beta-HSD1 expressed in human HEK293 cells assessed as conversion of [3H]cortisone to [3H]cortisol by scintillation proximity assay. The experiment is classed as cell-based. The method in brief:
(§1)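 Full-length human or mouse 11β-HSD1 cDNA in pcDNA3, stably expressed in HEK-293 cells selected with 700 μg/mL G418; microsomal fraction used as enzyme. Microsomes incubated with NADPH and [3H]cortisone; [3H]cortisol product captured by monoclonal antibody on protein A-coated SPA beads. Glycyrrhizinic acid positive control. IC50 as mean ± SD, n = 3.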

Experiment [2] deals with 11-beta-hydroxysteroid dehydrogenase 1 (Homo sapiens, UniProt P28845). Kind of experiment: Inhibition of human 11beta-HSD1 expressed in human HEK293 cells assessed as conversion of [3H]cortisone to [3H]cortisol by scintillation proximity assay. Type of experiment: cell-based. The method in brief:
as §1
In general terms: In a scintillation proximity assay essentially only radioactivity close to the scintillant gives light.

Results on 9 compounds are retold here after ChEMBL document CHEMBL1926656, “Cyclopeptide Alkaloids from Ziziphus apetala” (J Nat Prod, 2011).

The source made the active and inactive calls. The rule behind the calls is not given here.

11-beta-hydroxysteroid dehydrogenase 1 (Homo sapiens, UniProt P28845), sequence (P28845 whole entry): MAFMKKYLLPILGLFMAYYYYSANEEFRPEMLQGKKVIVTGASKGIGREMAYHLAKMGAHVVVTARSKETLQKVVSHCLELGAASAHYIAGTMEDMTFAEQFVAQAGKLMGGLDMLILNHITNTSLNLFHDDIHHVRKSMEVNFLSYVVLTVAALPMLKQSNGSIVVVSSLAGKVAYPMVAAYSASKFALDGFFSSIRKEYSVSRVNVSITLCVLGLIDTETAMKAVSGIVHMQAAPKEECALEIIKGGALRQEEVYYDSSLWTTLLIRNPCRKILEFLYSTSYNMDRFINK
11-beta-hydroxysteroid dehydrogenase 1 (Mus musculus, UniProt P50172), sequence (P50172 whole entry): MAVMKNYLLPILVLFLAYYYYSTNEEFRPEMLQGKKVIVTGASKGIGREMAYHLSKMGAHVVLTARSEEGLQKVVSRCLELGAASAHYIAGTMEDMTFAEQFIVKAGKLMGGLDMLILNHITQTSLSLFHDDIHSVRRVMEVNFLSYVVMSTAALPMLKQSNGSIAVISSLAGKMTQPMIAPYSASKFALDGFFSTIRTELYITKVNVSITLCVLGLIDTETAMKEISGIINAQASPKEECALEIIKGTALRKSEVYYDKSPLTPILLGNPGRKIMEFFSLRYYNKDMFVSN

As for `CN[C@@H](C)C(=O)N[C@H](C(=O)N1CC[C@@H]2Oc3ccc(cc3)/C=C\NC(=O)[C@H](Cc3ccccc3)NC(=O)[C@H]21)C(C)C`, the result in the experiment with HeLa and in the experiment on BGC-823 was inactive.
With `CC(C)[C@H](NC(=O)[C@H](C)N(C)C)C(=O)N1CC[C@@H]2Oc3ccc(cc3)/C=C\NC(=O)[C@H](Cc3ccccc3)NC(=O)[C@H]21` [MAURITINE A], the half-inhibitory concentration (IC50) in experiment [1] was 54.2 µM; in experiment [2], 90.3 µM. Moreover, the outcome in the experiment with HeLa and with BGC-823 was inactive.
Turning to `CC1(C)[C@@H](O[C@H]2O[C@H](C(=O)O)[C@@H](O)[C@H](O)[C@H]2O[C@@H]2O[C@H](C(=O)O)[C@@H](O)[C@H](O)[C@H]2O)CC[C@]2(C)[C@H]3C(=O)C=C4[C@@H]5C[C@@](C)(C(=O)O)CC[C@]5(C)CC[C@@]4(C)[C@]3(C)CC[C@@H]12` [GLYCYRRHIZIN], the IC50 in experiment [1] turned out to be 0.0295 µM; in experiment [2], 0.0186 µM.
With `CC(C)[C@H](NC(=O)[C@@H](C)[N+](C)(C)[O-])C(=O)N1CC[C@@H]2Oc3ccc(cc3)/C=C\NC(=O)[C@H](Cc3ccccc3)NC(=O)[C@H]21`, the outcome with HeLa and in the experiment with BGC-823 was inactive.
As to `CC(C)[C@@H](C(=O)N1CC[C@@H]2Oc3ccc(cc3)/C=C\NC(=O)[C@H](Cc3ccccc3)NC(=O)[C@H]21)N1CN(C)[C@@H](C)C1=O`, the outcome in the experiment with HeLa and in the experiment on BGC-823 was inactive.
Take `CC(C)[C@H](NC(=O)C(C)N(C)C=O)C(=O)N1CC[C@@H]2Oc3ccc(cc3)/C=C\NC(=O)[C@H](Cc3ccccc3)NC(=O)[C@H]21` (stereo not given in full): the outcome in the experiment with HeLa and with BGC-823 was inactive.
With `C/C(=N/O)C(=O)N[C@H](C(=O)N1CC[C@@H]2Oc3ccc(cc3)/C=C\NC(=O)[C@H](Cc3ccccc3)NC(=O)[C@H]21)C(C)C`, the result in the experiment with HeLa and with BGC-823 was inactive.
As to `CC(C)[C@H](NC(=O)[C@@H](C)N(C)C)C(=O)N1CC[C@@H]2Oc3ccc(cc3)/C=C\NC(=O)[C@H](Cc3ccccc3)NC(=O)[C@H]21`, the outcome in the experiment with HeLa and in the experiment with BGC-823 was inactive.
Regarding `CC(C)[C@H](NC(=O)[C@H](C)[N+](C)(C)[O-])C(=O)N1CC[C@@H]2Oc3ccc(cc3)/C=C\NC(=O)[C@H](Cc3ccccc3)NC(=O)[C@H]21`, the outcome with HeLa and in the experiment with BGC-823 was inactive.

As usually defined, the IC50 is the point on the concentration scale where inhibition reaches its midpoint.
